This note sets out measurements from ChEMBL document CHEMBL1240389, “In vitro and in vivo activities of the novel anticytomegalovirus compound AIC246” (Antimicrob Agents Chemother, 2010).

In assay [1] the test system is Human betaherpesvirus 5. Nature of the assay: Antiviral activity against human cytomegalovirus AD169 infected in NHDF at 50 nM treated after 57 hrs postinfection measured after 7 days by GFP-based fluorescent reduction assay. It is filed as functional, organism-based.
The subject of assay [2] is Human betaherpesvirus 5. Description: Antiviral activity against human cytomegalovirus infected in NHLF after 7 days by GFP-based fluorescent reduction assay. It is filed as functional, organism-based. The settings on record: Human betaherpesvirus 5, 168 h. An outline of the steps: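 Fibroblasts of the stated type (1.5 × 10⁴/well) infected with GFP-expressing recombinant AD169 (HCMV-GFP MOI 0.1 or RV-HG MOI 0.2 to 0.5). After adsorption the inoculum was replaced, with 3-fold serial compound dilutions at least in duplicate, and 7 days at 37°C. GFP units were read by CCD camera in PBS. EC₅₀ was derived from GFPU reduction versus untreated infected wells; at least triplicate runs.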

In assay [3] the test system is Human betaherpesvirus 5. Nature of the assay: Antiviral activity against human cytomegalovirus AD169 infected in NHDF assessed as inhibition of virus-induced cytopathic effect after 6 to 7 days by giemsa staining. It is filed as functional, organism-based. To be noted: Human betaherpesvirus 5, AD169, NHDF. A digest of the protocol: (§1)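 NHDF cells (1 × 10⁴/well) mixed with cell-free virus (MOI 0.03) or with infected-cell suspension (MOI 0.001 to 0.002). Compound was added from DMSO stocks in 2-fold serial dilutions, final 250 to 0.00005 μM, in duplicates. Plates were incubated 6 to 7 days at 37°C or until 100% CPE in virus control, then fixed and stained with Giemsa/formalin and scored microscopically. EC₅₀ is 50% CPE inhibition versus untreated infected control.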
(Protection from cytopathic effect is a common read-out in antiviral testing.)

Assay [4] relates to Human betaherpesvirus 5. Nature of the assay: Antiviral activity against 0.1 MOI human cytomegalovirus AD169 infected in NHDF after 7 days by GFP-based fluorescent reduction assay. It is filed as functional, organism-based. To be noted: Human betaherpesvirus 5, AD169, NHDF, 168 h. An outline of the steps:
(§2)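 NHDF cells (1.5 × 10⁴/well) infected with GFP-expressing HCMV AD169 at the stated MOI (range 0.003 to 1 tested). After adsorption the inoculum was replaced, and compound was added in 3-fold serial dilutions, each at least in duplicate. Cells were incubated 7 days at 37°C, then GFP units were read by CCD camera in PBS. EC₅₀ was taken as the % GFPU reduction versus no-drug control. At least triplicate experiments.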

The test system of assay [5] is Human betaherpesvirus 5. Nature of the assay: Antiviral activity against human cytomegalovirus isolate Se infected in NHDF assessed as inhibition of virus-induced cytopathic effect after 6 to 7 days by giemsa staining. It is filed as functional, organism-based. To be noted: Human betaherpesvirus 5, isolate Se. A digest of the protocol:
as §1

Assay [6] concerns Human betaherpesvirus 5. Description: Antiviral activity against human cytomegalovirus isolate E16415S infected in NHDF assessed as inhibition of virus-induced cytopathic effect after 6 to 7 days by giemsa staining. It is filed as functional, organism-based. To be noted: Human betaherpesvirus 5, isolate E16415S. A digest of the protocol:
(§3)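 Cell-associated virus (infected NHDF cells) used as inoculum, at MOI 0.001 to 0.002, mixed with uninfected NHDF (1 × 10⁴ to 3 × 10⁴ cells/well). Compound was added in 2-fold serial dilutions, final 250 to 0.00005 μM, in duplicates. Incubation was 6 to 7 days at 37°C, followed by Giemsa/formalin staining and visual CPE scoring. EC₅₀ is 50% CPE inhibition versus untreated infected control; at least two independent experiments.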

The test system of assay [7] is Human betaherpesvirus 5. Description: Antiviral activity against 0.3 MOI human cytomegalovirus AD169 infected in NHDF after 7 days by GFP-based fluorescent reduction assay. It is filed as functional, organism-based. To be noted: Human betaherpesvirus 5, AD169, NHDF, 168 h. A digest of the protocol: as §2
Assay [8] concerns Human betaherpesvirus 5. Description: Antiviral activity against human cytomegalovirus AD169 infected in NHDF after 7 days by GFP-based fluorescent reduction assay. It is filed as functional, organism-based. The settings on record: Human betaherpesvirus 5, AD169, NHDF, 168 h. A digest of the protocol:
(§4)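 Incubated 7 days at 37°C, medium swapped for PBS, GFP units read by CCD-camera fluorescence imager. EC50/EC90 from % GFPU reduction versus untreated infected wells by nonlinear regression; at least triplicate experiments.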

Assay [9] concerns Human betaherpesvirus 5. Nature of the assay: Antiviral activity against human cytomegalovirus Davis xenograft mouse model assessed as reduction of viral load at 10 to 100 mg/kg, po QD for 9 days measured post last dose. It is filed as functional, organism-based. A digest of the protocol: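 NOD SCID mice (18 to 25 g) implanted subcutaneously (dorsoscapular) with Gelfoam sponges seeded with 1 × 10⁶ NHDF cells infected with strain Davis (MOI 0.03), bFGF-treated. From 4 h post-transplant, dosed orally by gavage once daily for 9 days in 2% DMSO/0.5% methylcellulose-PBS, 10 ml/kg. Implants then collagenase-digested; recovered cells titrated by plaque assay on NHDF (PFU/ml).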

The subject of assay [10] is Human betaherpesvirus 5. Description: Antiviral activity against human cytomegalovirus infected in human HS27 cells after 7 days by GFP-based fluorescent reduction assay. It is filed as functional, organism-based. To be noted: Human betaherpesvirus 5, HS27, 168 h. An outline of the steps: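 GFP reduction assay run in HS27 foreskin fibroblasts instead of NHDF, infected with AD169-GFP; compounds in 3-fold serial dilutions, 7 days at 37°C, GFP units read by camera-based fluorescence detector after PBS exchange. EC50 from % GFPU reduction versus drug-free infected control; at least triplicate experiments.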

Assay [11] relates to Human betaherpesvirus 5. Description: Antiviral activity against human cytomegalovirus isolate Ba infected in NHDF assessed as inhibition of virus-induced cytopathic effect after 6 to 7 days by giemsa staining. It is filed as functional, organism-based. The settings on record: Human betaherpesvirus 5, isolate Ba. An outline of the steps:
as §1

Assay [12] deals with Human betaherpesvirus 5. Nature of the assay: Antiviral activity against ganciclovir-resistant human cytomegalovirus isolate E17251S infected in NHDF assessed as inhibition of virus-induced cytopathic effect after 6 to 7 days by giemsa staining. It is filed as functional, organism-based. To be noted: Human betaherpesvirus 5, isolate E17251S. A digest of the protocol: as §3

The test system of assay [13] is Human betaherpesvirus 5. Description: Antiviral activity against human cytomegalovirus Davis infected in NHDF assessed as inhibition of virus-induced cytopathic effect after 6 to 7 days by giemsa staining. To be noted: Human betaherpesvirus 5, Davis. It is filed as functional, organism-based. An outline of the steps: as §1
In assay [14] the test system is Human betaherpesvirus 5. Nature of the assay: Antiviral activity against human cytomegalovirus AD169 infected in NHDF assessed as inhibition of virus replication at 50 nM measured after 24 to 72 hrs of compound wash by fluorescence assay. It is filed as functional, organism-based.
The test system of assay [15] is Human betaherpesvirus 5. Nature of the assay: Antiviral activity against 0.01 MOI human cytomegalovirus AD169 infected in NHDF after 7 days by GFP-based fluorescent reduction assay. The settings on record: Human betaherpesvirus 5, AD169, NHDF, 168 h.
Assay [16] deals with Human betaherpesvirus 5. Nature of the assay: Antiviral activity against human cytomegalovirus AD169 infected in NHDF at 10 times EC50 treated postinfection and measured after 7 days by GFP-based fluorescent reduction assay.
In assay [17] the test system is Human herpesvirus 5 strain AD169. Nature of the assay: Antiviral activity against ganciclovir-resistant human cytomegalovirus AD169 UL97 M460I infected in NHDF assessed as inhibition of virus-induced cytopathic effect after 6 to 7 days by giemsa staining. It is filed as functional, organism-based. The settings on record: Human betaherpesvirus 5, UL97 M460I. An outline of the steps:
as §1

The test system of assay [18] is Human betaherpesvirus 5. Nature of the assay: Antiviral activity against 0.003 MOI human cytomegalovirus AD169 infected in NHDF after 7 days by GFP-based fluorescent reduction assay. It is filed as functional, organism-based. The settings on record: Human betaherpesvirus 5, AD169, NHDF, 168 h. A digest of the protocol: as §2
In assay [19] the test system is Human betaherpesvirus 5. Nature of the assay: Antiviral activity against human cytomegalovirus RV-HG infected in NHDF after 7 days by GFP-based fluorescent reduction assay. It is filed as functional, organism-based. To be noted: Human betaherpesvirus 5, RV-HG, 168 h. A digest of the protocol: as §4
Assay [20] has as its system Human betaherpesvirus 5. Description: Antiviral activity against 0.03 MOI human cytomegalovirus AD169 infected in NHDF after 7 days by GFP-based fluorescent reduction assay. It is filed as functional, organism-based. The settings on record: Human betaherpesvirus 5, AD169, NHDF, 168 h. A digest of the protocol: as §2
In assay [21] the test system is Human betaherpesvirus 5. Description: Antiviral activity against human cytomegalovirus AD169 infected in NHDF assessed as inhibition of virus replication at 50 nM after 96 hrs by fluorescence assay. It is filed as functional, organism-based.
The subject of assay [22] is Human betaherpesvirus 5. Nature of the assay: Antiviral activity against human cytomegalovirus isolate La infected in NHDF assessed as inhibition of virus-induced cytopathic effect after 6 to 7 days by giemsa staining. It is filed as functional, organism-based. The settings on record: Human betaherpesvirus 5, isolate La. An outline of the steps: as §1

The source made the active and inactive calls. No cut-off for these calls is given here.

Take `COc1cccc(N2CCN(C3=Nc4c(F)cccc4[C@H](CC(=O)O)N3c3cc(C(F)(F)F)ccc3OC)CC2)c1` [LETERMOVIR]: in [1], the outcome was inactive. In addition, the concentration for a half-maximal effect (EC50) (usually the concentration that produces a half-maximal response) was found to be 5 nM in assay [2]; 5 nM in assay [3]; 3.4 nM in [4]; 3.1 nM in assay [5]; 2.6 nM in [6]; 3.6 nM in assay [7]. The EC50 amounted to 3.8 nM in assay [8]; 5.6 nM in assay [10]; 5.8 nM in [11]; 6.1 nM in assay [12]; 4 nM in assay [13]; 1.5 nM in [15]. Also, the concentration for a half-maximal effect (EC50) in assay [17] turned out to be 3.9 nM; in assay [18], 1.3 nM; in assay [19], 4.9 nM; in [20] it was 2.9 nM; in [22], 3.4 nM. The 90% effect concentration (EC90) (usually the concentration needed for an effect of 90%) in assay [8] was 5.1 nM; in assay [19], 7.1 nM. Moreover, the inhibition result in [9] is “Active”. Moreover, the outcome in [14], in assay [16] and in assay [21] was Active.
